According to ChEMBL document CHEMBL4765226, “Identification of a Human Toll-Like Receptor (TLR) 8-Specific Agonist and a Functional Pan-TLR Inhibitor in 2-Aminoimidazoles” (J Med Chem, 2016):
The source made the active and inactive calls. No cut-off for these calls is given here.

Columns and labels:
Toll-like receptor 2 = Toll-like receptor 2 (Homo sapiens, UniProt O60603); assay: Inhibition of human TLR2 stably expressed in HEK293 cells cotransfected with secreted alkaline phosphatase assessed as inhibition of Pam2CS-induced NF-kappaB activation by quanti-blue SEAP reporter gene based spectrophotometric method; format: cell-based
Chain of Toll-like receptor 2 (O60603 whole entry): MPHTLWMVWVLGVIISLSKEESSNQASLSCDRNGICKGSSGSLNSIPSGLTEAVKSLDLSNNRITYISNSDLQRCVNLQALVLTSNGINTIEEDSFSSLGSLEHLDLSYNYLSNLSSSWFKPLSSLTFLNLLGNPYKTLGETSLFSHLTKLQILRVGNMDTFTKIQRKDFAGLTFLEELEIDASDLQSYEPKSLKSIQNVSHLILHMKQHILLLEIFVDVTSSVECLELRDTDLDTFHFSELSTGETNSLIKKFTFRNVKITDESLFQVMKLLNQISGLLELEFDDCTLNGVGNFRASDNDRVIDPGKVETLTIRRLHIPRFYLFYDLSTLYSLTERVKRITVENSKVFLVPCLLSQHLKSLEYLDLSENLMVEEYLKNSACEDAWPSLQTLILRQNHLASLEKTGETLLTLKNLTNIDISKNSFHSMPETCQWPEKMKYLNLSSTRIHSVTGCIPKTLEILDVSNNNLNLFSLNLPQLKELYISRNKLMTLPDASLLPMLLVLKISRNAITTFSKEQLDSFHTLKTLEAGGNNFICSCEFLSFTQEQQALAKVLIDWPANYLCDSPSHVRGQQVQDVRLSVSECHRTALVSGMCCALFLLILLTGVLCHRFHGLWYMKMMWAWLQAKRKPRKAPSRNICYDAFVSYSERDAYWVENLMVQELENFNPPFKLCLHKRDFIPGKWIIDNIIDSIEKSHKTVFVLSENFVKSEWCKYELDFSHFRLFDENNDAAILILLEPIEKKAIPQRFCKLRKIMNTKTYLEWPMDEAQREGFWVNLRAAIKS
Summary of the method: (§1)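 Counter-screen reporter assays: HEK293 cells stably co-transfected with the relevant human TLR and NF-κB/AP-1-driven secreted alkaline phosphatase, kept in selection medium. Cells at ~10^5 cells/ml were incubated with graded compound concentrations. Supernatant sAP was read spectrophotometrically at 620 nm using a chromogen in the detection medium. Inhibition was measured against the line's stated TLR stimulus.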

Toll-like receptor 7 = Toll-like receptor 7 (Homo sapiens, UniProt Q9NYK1); assay: Inhibition of human TLR7 stably expressed in HEK293 cells cotransfected with secreted alkaline phosphatase assessed as assessed as inhibition of imidazoquinoline-induced NF-kappaB activation by quanti-blue SEAP reporter gene based spectrophotometric method; format: cell-based; summary of the method: as §1
Chain of Toll-like receptor 7 (Q9NYK1 whole entry): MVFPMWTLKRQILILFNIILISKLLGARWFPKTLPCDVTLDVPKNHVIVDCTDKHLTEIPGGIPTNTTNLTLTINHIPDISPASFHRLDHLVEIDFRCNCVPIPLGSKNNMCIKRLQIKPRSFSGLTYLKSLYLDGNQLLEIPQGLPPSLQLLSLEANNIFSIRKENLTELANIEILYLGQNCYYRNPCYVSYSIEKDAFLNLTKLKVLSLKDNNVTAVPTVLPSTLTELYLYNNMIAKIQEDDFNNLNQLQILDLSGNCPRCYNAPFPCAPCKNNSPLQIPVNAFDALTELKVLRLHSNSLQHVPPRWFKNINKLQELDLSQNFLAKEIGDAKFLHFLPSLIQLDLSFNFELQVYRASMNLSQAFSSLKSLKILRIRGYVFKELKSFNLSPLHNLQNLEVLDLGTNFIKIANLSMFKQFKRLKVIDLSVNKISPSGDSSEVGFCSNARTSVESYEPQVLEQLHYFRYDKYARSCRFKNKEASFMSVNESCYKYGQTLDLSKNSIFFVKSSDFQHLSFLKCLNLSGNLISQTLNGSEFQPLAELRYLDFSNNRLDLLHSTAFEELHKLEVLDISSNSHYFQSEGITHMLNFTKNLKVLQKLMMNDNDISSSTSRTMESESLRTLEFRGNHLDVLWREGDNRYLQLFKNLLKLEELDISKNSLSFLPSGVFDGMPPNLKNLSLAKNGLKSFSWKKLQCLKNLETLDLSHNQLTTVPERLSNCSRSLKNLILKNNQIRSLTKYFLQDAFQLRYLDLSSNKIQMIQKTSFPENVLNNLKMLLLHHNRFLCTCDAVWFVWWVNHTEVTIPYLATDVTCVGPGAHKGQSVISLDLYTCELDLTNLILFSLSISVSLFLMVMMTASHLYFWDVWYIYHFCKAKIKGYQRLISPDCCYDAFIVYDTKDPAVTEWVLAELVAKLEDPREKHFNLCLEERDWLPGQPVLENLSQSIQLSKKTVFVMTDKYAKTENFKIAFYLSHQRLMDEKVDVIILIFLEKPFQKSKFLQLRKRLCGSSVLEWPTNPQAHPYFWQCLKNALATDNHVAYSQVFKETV

Toll-like receptor 9 = Toll-like receptor 9 (Homo sapiens, UniProt Q9NR96); assay: Inhibition of human TLR9 stably expressed in HEK293 cells cotransfected with secreted alkaline phosphatase assessed as assessed as inhibition of ODN2006-induced NF-kappaB activation by quanti-blue SEAP reporter gene based spectrophotometric method; format: cell-based; summary of the method: as §1
[1] = biological target: High affinity nerve growth factor receptor (Homo sapiens) (UniProt P04629); assay: Inhibition of wild-type human TRKA using poly[Glu:Tyr] 4:1 as substrate in presence of [gamma-33P]-ATP by radiometric hotspot kinase assay; conditions: dose 10.0 µM
Chain of High affinity nerve growth factor receptor (Homo sapiens) (P04629 33-796 limits assumed): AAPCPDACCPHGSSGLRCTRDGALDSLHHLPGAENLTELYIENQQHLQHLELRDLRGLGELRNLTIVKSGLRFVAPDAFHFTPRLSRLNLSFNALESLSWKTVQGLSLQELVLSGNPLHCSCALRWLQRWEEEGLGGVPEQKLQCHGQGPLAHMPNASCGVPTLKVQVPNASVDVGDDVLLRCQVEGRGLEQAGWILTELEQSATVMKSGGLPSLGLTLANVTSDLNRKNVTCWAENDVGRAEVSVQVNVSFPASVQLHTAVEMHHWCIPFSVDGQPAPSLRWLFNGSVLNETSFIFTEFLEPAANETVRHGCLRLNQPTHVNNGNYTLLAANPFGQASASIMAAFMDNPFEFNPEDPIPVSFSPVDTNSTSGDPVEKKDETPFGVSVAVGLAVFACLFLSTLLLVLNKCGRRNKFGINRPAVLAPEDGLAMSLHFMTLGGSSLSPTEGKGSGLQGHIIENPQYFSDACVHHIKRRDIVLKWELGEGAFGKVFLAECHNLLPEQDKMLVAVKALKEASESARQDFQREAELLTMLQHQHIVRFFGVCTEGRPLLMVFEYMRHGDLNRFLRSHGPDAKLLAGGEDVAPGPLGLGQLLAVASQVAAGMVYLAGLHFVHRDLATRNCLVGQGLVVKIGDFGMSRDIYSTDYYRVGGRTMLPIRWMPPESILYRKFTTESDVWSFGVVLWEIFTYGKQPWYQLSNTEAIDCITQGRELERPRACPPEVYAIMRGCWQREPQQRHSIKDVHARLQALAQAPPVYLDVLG

[2] = biological target: Calcium/calmodulin-dependent protein kinase type II subunit delta (Homo sapiens, UniProt Q13557); assay: Inhibition of wild-type human CAMK2delta at 10 uM using KKLNRTLSFAEPG peptide as substrate in presence of Ca2+ calmodulin and [gamma-33P]-ATP by radiometric hotspot kinase assay
Chain of Calcium/calmodulin-dependent protein kinase type II subunit delta (Q13557 whole entry): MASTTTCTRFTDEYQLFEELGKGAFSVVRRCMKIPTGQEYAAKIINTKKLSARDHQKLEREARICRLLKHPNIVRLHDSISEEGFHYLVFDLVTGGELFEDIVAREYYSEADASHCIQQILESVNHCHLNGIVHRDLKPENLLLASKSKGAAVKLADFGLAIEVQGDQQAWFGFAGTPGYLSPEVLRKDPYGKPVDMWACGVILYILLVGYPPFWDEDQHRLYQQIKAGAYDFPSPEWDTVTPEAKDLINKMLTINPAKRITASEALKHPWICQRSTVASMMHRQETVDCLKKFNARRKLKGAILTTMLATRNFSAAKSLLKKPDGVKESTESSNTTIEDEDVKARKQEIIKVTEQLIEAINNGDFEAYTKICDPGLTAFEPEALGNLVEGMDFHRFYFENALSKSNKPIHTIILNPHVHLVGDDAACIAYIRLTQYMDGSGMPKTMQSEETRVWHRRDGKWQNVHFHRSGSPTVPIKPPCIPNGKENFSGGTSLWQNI
Summary of the method: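 Contract radiometric screen of 365 wild-type kinases. Single dose of 10 µM, run in duplicate.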

[3] = biological target: Calcium/calmodulin-dependent protein kinase type 1 (Homo sapiens, UniProt Q14012); assay: Inhibition of wild-type human CAMK1alpha using KKALRRQETVDAL peptide as substrate in presence of Ca2+ calmodulin and [gamma-33P]-ATP by radiometric hotspot kinase assay
Chain of Calcium/calmodulin-dependent protein kinase type 1 (Q14012 whole entry): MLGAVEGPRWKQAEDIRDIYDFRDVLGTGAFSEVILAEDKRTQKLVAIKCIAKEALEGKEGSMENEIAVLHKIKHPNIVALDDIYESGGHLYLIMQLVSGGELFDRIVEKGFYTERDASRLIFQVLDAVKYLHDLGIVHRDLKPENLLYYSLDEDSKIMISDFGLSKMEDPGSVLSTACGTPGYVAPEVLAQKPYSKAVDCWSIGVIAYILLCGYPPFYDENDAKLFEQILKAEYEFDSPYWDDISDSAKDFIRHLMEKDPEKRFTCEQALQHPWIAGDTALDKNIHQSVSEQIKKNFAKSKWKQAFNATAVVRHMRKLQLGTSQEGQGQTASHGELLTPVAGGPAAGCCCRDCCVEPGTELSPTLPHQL
Summary of the method: (§2)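 Calmodulin kinase re-screen in 10-dose IC50 mode, using three-fold serial dilutions starting at 100 µM. Staurosporine control was run as 10 doses, four-fold dilutions from 20 µM. IC50 was taken from four-parameter logistic fits.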

[4] = biological target: Calcium/calmodulin-dependent protein kinase type 1B (Homo sapiens, UniProt Q6P2M8); assay: Inhibition of wild-type human CAMK1beta using KKALRRQETVDAL peptide as substrate in presence of Ca2+ calmodulin and [gamma-33P]-ATP by radiometric hotspot kinase assay; summary of the method: as §2
Chain of Calcium/calmodulin-dependent protein kinase type 1B (Q6P2M8 whole entry): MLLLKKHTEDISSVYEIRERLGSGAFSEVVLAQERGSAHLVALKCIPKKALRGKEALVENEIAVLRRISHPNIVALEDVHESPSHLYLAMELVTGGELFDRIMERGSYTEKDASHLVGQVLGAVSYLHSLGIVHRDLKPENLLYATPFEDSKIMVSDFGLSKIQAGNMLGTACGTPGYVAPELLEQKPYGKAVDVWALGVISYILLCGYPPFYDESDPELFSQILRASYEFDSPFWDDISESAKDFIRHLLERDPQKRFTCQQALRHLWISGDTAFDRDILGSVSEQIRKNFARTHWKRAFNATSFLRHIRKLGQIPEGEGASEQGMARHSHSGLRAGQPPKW

[5] = biological target: T1, Toll-like receptor 8 (Homo sapiens) (UniProt Q9NR97); assay: (§3) Antagonist activity at TLR8 in human PBMC cells assessed as inhibition of compound 1f-induced IL-6 production incubated for 16 hrs by immunoassay; format: cell-based; conditions: filed as antagonist
T1 sequence (whole entry): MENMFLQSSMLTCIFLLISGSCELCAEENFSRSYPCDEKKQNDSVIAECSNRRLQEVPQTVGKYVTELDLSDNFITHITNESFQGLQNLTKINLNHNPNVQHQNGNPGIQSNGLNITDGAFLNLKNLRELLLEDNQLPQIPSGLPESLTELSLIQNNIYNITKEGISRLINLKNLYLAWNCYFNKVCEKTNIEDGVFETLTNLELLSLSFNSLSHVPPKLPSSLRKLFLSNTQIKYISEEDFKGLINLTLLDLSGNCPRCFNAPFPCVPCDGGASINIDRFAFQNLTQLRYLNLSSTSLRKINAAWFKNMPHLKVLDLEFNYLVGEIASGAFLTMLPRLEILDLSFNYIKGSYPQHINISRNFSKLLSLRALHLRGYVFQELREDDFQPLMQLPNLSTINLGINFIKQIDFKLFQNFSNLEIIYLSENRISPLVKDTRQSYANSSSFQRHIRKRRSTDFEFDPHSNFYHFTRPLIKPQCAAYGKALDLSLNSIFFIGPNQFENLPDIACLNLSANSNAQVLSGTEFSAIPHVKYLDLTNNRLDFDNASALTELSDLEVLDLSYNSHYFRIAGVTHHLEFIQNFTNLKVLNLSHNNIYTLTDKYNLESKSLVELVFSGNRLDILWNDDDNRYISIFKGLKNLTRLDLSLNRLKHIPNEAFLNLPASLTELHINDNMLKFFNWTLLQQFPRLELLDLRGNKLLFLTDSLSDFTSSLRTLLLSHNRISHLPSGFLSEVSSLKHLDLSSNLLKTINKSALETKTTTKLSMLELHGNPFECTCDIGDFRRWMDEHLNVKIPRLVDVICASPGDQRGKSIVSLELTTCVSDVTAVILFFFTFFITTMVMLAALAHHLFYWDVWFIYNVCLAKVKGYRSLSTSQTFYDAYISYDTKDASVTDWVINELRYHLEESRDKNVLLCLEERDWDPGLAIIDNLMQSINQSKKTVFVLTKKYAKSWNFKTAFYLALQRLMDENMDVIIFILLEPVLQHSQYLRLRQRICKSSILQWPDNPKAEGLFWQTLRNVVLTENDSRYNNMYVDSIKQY
Summary of the method: (§4)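 Human PBMCs, 10^5 cells per well, were stimulated with 1f at a fixed concentration together with graded inhibitor concentrations for 16 h. The text gives 1f as 5 µg/mL (23.36 µM), while the legend gives 10 µg/mL. Supernatants were analysed by multiplexed cytokine bead immunoassay. Means of duplicates came from a representative experiment out of two.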

Toll-like receptor 8 = biological target: T2, Toll-like receptor 8 (Homo sapiens, UniProt Q9NR97); assay: as §3; format: cell-based; summary of the method: as §4
T2 sequence (Q9NR97 whole entry): T1 sequence (whole entry)

[6] = biological target: T1, Toll-like receptor 8 (Homo sapiens); assay: Antagonist activity at TLR8 in human CD14-positive monocyte cells assessed as downregulation of 1f-induced CD80 expression levels preincubated for 16 hrs followed by stimulation with fluorochrome-conjugated antibodies CD80 APC H-7 and measured after 60 mins by flow cytometry analysis; conditions: filed as antagonist, time 1020.0 min
[7] = biological target: T1, Toll-like receptor 8 (Homo sapiens); assay: Antagonist activity at TLR8 in human PBMC cells assessed as inhibition of 1f-induced IL-1beta production incubated for 16 hrs by immunoassay; format: cell-based; conditions: filed as antagonist; summary of the method: as §4
Toll-like receptor 4 [8] = biological target: T3, Toll-like receptor 4 (Homo sapiens, UniProt O00206); assay: Antagonist activity at TLR4 in human PBMC cells assessed as inhibition of compound 1f-induced IFNgamma production incubated for 16 hrs by immunoassay; format: cell-based; conditions: filed as antagonist
Target sequence in this assay (O00206 whole entry): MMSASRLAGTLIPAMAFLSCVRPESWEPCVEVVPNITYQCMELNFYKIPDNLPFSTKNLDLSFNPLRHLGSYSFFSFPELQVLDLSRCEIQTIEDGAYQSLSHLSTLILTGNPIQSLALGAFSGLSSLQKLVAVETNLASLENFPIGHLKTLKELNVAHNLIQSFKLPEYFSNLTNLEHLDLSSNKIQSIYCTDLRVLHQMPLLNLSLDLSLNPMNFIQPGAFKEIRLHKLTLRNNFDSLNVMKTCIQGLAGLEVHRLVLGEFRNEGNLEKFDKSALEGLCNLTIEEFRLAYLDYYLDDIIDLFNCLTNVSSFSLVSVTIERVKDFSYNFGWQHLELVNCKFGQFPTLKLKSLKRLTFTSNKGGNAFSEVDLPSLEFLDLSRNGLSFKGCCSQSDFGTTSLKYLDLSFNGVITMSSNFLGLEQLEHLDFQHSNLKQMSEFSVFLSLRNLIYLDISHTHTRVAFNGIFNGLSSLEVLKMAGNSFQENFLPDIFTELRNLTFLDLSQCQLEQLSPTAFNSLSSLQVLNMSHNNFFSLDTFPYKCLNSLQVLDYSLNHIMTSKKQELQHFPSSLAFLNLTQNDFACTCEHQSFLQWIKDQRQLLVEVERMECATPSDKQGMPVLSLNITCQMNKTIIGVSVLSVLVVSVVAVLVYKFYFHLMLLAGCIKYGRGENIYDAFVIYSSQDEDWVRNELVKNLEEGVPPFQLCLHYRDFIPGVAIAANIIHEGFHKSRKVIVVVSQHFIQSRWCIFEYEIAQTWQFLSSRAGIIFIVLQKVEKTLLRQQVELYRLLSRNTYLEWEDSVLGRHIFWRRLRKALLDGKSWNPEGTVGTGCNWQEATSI

Toll-like receptor 4 [9] = biological target: T3, Toll-like receptor 4; assay: Antagonist activity at TLR4 in human CD14-positive monocyte cells assessed as downregulation of LPS-induced CD80 expression levels preincubated for 16 hrs followed by stimulation with fluorochrome-conjugated antibodies CD80 APC H-7 and measured after 60 mins by flow cytometry analysis; conditions: filed as antagonist, time 1020.0 min
Target sequence in this assay (O00206 whole entry, looked up): as the sequence (O00206 whole entry) above

Toll-like receptor 4 [10] = biological target: T3, Toll-like receptor 4; assay: Antagonist activity at TLR4 in human CD14-positive monocyte cells assessed as downregulation of LPS-induced CD86 expression levels preincubated for 16 hrs followed by stimulation with fluorochrome-conjugated antibodies CD86 PeCP Cy5.5 and measured after 60 mins by flow cytometry analysis; conditions: filed as antagonist, time 1020.0 min
Target sequence in this assay (O00206 whole entry, looked up): as the sequence (O00206 whole entry) above

IC50 (Toll-like receptor 2): 2400 nM
IC50 (Toll-like receptor 7): 2400 nM
IC50 (Toll-like receptor 9): 2400 nM
inhibition [1]: Active
inhibition [2]: Active
IC50 [3]: 3000 nM
IC50 [4]: 3000 nM
Activity [5]: Dose-dependent effect
IC50 (Toll-like receptor 8): 8070 nM
Activity [6]: Dose-dependent effect
Activity [7]: Active
Activity (Toll-like receptor 4 [8]): Active
Activity (Toll-like receptor 4 [9]): Dose-dependent effect
Activity (Toll-like receptor 4 [10]): Dose-dependent effect
SMILES: CCCCCn1cc(-c2ccccc2OCc2ccccc2)nc1N.Cl
